ChEMBL document CHEMBL1136923, “Highly potent, orally available anti-inflammatory broad-spectrum chemokine inhibitors” (J Med Chem, 2009)

What was measured:
[1] = biological target: C-C chemokine receptor type 2 (Homo sapiens) (UniProt P41597); assay: Antagonist activity at CCR2 in human THP1 cells assessed as inhibition of CCL2-induced chemotaxis after 2 hrs by microtiter format trans-well migration assay; assay type: functional, cell-based; details: THP-1
How it was run: (§1)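 Microtiter trans-well migration assay in Gey's balanced salt solution with 1 mg/mL endotoxin-free BSA, no fetal calf serum. Migration ran 2 h at 37 °C. Compounds dissolved in DMSO and added to both top and bottom compartments, final DMSO 1%.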

Mus musculus [2] = assay: Antiinflammatory activity in mouse assessed as inhibition of LPS-induced TNFalpha upregulation at 0.0186 mg, po measured 2 hrs after LPS challenge; assay type: functional
How it was run: (§2)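 Murine sublethal endotoxemia: LPS given intraperitoneally, with serum TNF-α measured 2 h after the LPS injection as the end point. Compound was given subcutaneously or orally. Vehicle was 0.6% DMSO and 1% carboxymethylcellulose (final concentrations) in sterile water. Effect is reported as % relative to control.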

Mus musculus [3] = assay: Antiinflammatory activity in mouse assessed as inhibition of LPS-induced TNFalpha upregulation at 0.0066 ug, sc measured 2 hrs after LPS challenge; assay type: functional; how it was run: as §2
Mus musculus [4] = assay: Antiinflammatory activity in mouse assessed as inhibition of LPS-induced TNFalpha upregulation at 0.0016 mg, sc measured 2 hrs after LPS challenge; assay type: functional; how it was run: as §2
Mus musculus [5] = assay: Antiinflammatory activity in mouse assessed as inhibition of LPS-induced TNFalpha upregulation at 540 pg, po measured 2 hrs after LPS challenge; assay type: functional
How it was run: (§3)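 Murine sublethal LPS endotoxemia screen. LPS is injected intraperitoneally and serum TNF-α is measured 2 h later as the end point. Compound is given subcutaneously or orally in a vehicle of 0.6% DMSO plus 1% carboxymethylcellulose (final concentrations) in sterile water. Values are % relative to control.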

Mus musculus [6] = assay: Antiinflammatory activity in mouse assessed as inhibition of LPS-induced TNFalpha upregulation at 0.00016 mg, sc measured 2 hrs after LPS challenge; assay type: functional
How it was run: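 Murine sublethal endotoxemia: LPS given intraperitoneally, serum TNF-α measured 2 h after LPS injection. Compound vehicle 0.6% DMSO plus 1% carboxymethylcellulose (final concentrations) in sterile water.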

Mus musculus [7] = assay: Antiinflammatory activity in mouse assessed as inhibition of LPS-induced TNFalpha upregulation at 0.068 ug, po measured 2 hrs after LPS challenge; assay type: functional; how it was run: as §2
Mus musculus [8] = assay: Antiinflammatory activity in sc dosed mouse assessed as inhibition of LPS-induced TNFalpha upregulation measured 2 hrs after LPS challenge relative to control; assay type: functional; how it was run: as §3
[9] = biological target: C-C chemokine receptor type 2 (Homo sapiens) (UniProt P41597); assay: Antagonist activity at CCR2 in human THP1 cells assessed as inhibition of CCL2-induced chemotaxis at 100 nM after 2 hrs by microtiter format trans-well migration assay; assay type: functional, cell-based; details: THP-1; how it was run: as §1
[10] = Cmax in Sprague-Dawley rat at 3 mg/kg, po administered as single dose; assay type: ADME, organism-based; design: dose 3 mg/kg, route oral; details: in vivo
How it was run: (§4)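 Male Sprague-Dawley rats, three per compound, receive a single oral dose by gavage in 1% carboxymethylcellulose in 0.9% saline, with food and water ad libitum. Plasma is sampled from 5 to 480 min and drug is quantified by positive-mode LC/MS/MS after acetonitrile/formic acid extraction. The lower limit of quantitation is about 2 ng/mL. Exposure is AUC(0→t) by the linear/log trapezoidal rule, and F is oral fractional bioavailability.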

Mus musculus [11] = assay: Antiinflammatory activity in mouse assessed as inhibition of LPS-induced TNFalpha upregulation at 0.75 ug, po measured 2 hrs after LPS challenge; assay type: functional; how it was run: as §2
[12] = biological target: C-C chemokine receptor type 2 (Homo sapiens) (UniProt P41597); assay: Antagonist activity at CCR2 in human THP1 cells assessed as inhibition of CCL2-induced chemotaxis at 1 nM after 2 hrs by microtiter format trans-well migration assay; assay type: functional, cell-based; details: THP-1; how it was run: as §1
Mus musculus [13] = assay: Antiinflammatory activity in po dosed mouse assessed as inhibition of LPS-induced TNFalpha upregulation measured 2 hrs after LPS challenge relative to control; assay type: functional; how it was run: as §3
Mus musculus [14] = assay: Antiinflammatory activity in mouse assessed as inhibition of LPS-induced TNFalpha upregulation at 0.0016 ug, sc measured 2 hrs after LPS challenge; assay type: functional; how it was run: as §2
[15] = Half life in Sprague-Dawley rat at 1 mg/kg, iv administered as single dose; assay type: ADME, organism-based; design: dose 1 mg/kg, route intravenous; details: in vivo
How it was run: (§5)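 Male Sprague-Dawley rats, three per compound, receive a single intravenous dose in 5% DMSO in 0.9% saline. Food and water are given ad libitum. Plasma is taken at 5, 15, 30, 60, 120, 180, 240 and 480 min. Drug is measured by LC/MS/MS after extraction with 0.1% formic acid in acetonitrile. The curve is back-extrapolated to time zero assuming an initial volume of 0.26 L/kg.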

Mus musculus [16] = assay: Antiinflammatory activity in mouse assessed as inhibition of LPS-induced TNFalpha upregulation at 0.0186 ug, po measured 2 hrs after LPS challenge; assay type: functional; how it was run: as §2
Rattus norvegicus = assay: Plasma concentration in Sprague-Dawley rat at 3 mg/kg, po administered as single dose; assay type: ADME, organism-based; design: dose 3 mg/kg, route oral; details: in vivo; how it was run: as §4
[17] = AUC (0 to t) in Sprague-Dawley rat at 1 mg/kg, iv administered as single dose; assay type: ADME, organism-based, Plasma; design: dose 1 mg/kg, route intravenous; details: Sprague-Dawley, plasma
How it was run: (§6)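 Male Sprague-Dawley rats, three per compound per route, single dose. IV vehicle 5% DMSO in 0.9% saline; oral gavage vehicle 1% carboxymethylcellulose in 0.9% saline; fed ad libitum. Plasma taken 5–480 min post-dose, extracted with 0.1% formic acid in acetonitrile, quantified by LC/MS/MS (positive mode). AUC(0–t) by linear/log trapezoidal rule; IV curve back-extrapolated assuming initial volume 0.26 L/kg.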

[18] = biological target: C-C chemokine receptor type 2 (Homo sapiens) (UniProt P41597); assay: Antagonist activity at CCR2 in human THP1 cells assessed as inhibition of CCL2-induced chemotaxis at 0.1 nM after 2 hrs by microtiter format trans-well migration assay; assay type: functional, cell-based; details: THP-1; how it was run: as §1
[19] = Clearance in Sprague-Dawley rat at 1 mg/kg, iv administered as single dose; assay type: ADME, organism-based; design: dose 1 mg/kg, route intravenous; details: in vivo; how it was run: as §5
Mus musculus [20] = assay: Antiinflammatory activity in mouse assessed as inhibition of LPS-induced TNFalpha upregulation at 0.0027 ug, po measured 2 hrs after LPS challenge; assay type: functional; how it was run: as §2
[21] = Fractional bioavailability in Sprague-Dawley rat at 3 mg/kg, po administered as single dose; assay type: ADME, organism-based; details: in vivo; how it was run: as §4
[22] = biological target: C-C chemokine receptor type 2 (Homo sapiens) (UniProt P41597); assay: Antagonist activity at CCR2 in human THP1 cells assessed as inhibition of CCL2-induced chemotaxis at 1000 nM after 2 hrs by microtiter format trans-well migration assay; assay type: functional, cell-based; details: THP-1; how it was run: as §1
Mus musculus [23] = assay: Antiinflammatory activity in sc dosed mouse assessed as inhibition of LPS-induced TNFalpha upregulation measured 2 hrs after LPS challenge; assay type: functional
[24] = biological target: C-C chemokine receptor type 2 (Homo sapiens) (UniProt P41597); assay: Antagonist activity at CCR2 in human THP1 cells assessed as inhibition of CCL2-induced chemotaxis at 10 nM after 2 hrs by microtiter format trans-well migration assay; assay type: functional, cell-based; details: THP-1; how it was run: as §1
[25] = AUC (0 to t) in Sprague-Dawley rat at 3 mg/kg, po administered as single dose; assay type: ADME, organism-based; design: dose 3 mg/kg, route oral; details: plasma; how it was run: as §6
Mus musculus [26] = assay: Antiinflammatory activity in mouse assessed as inhibition of LPS-induced TNFalpha upregulation at 0.016 ug, sc measured 2 hrs after LPS challenge; assay type: functional; how it was run: as §2
[27] = Volume of distribution at steady state in Sprague-Dawley rat at 1 mg/kg, iv administered as single dose; assay type: ADME, organism-based; design: dose 1 mg/kg, route intravenous; details: in vivo, read-out: Vdss; how it was run: as §5
Mus musculus [28] = assay: Antiinflammatory activity in po dosed mouse assessed as inhibition of LPS-induced TNFalpha upregulation measured 2 hrs after LPS challenge; assay type: functional
Mus musculus [29] = assay: Antiinflammatory activity in mouse assessed as inhibition of LPS-induced TNFalpha upregulation at 0.016 mg, sc measured 2 hrs after LPS challenge; assay type: functional; how it was run: as §2
[30] = biological target: C-C chemokine receptor type 2 (Homo sapiens) (UniProt P41597); assay: Antagonist activity at CCR2 in human THP1 cells assessed as inhibition of CCL2-induced chemotaxis at 0.01 nM after 2 hrs by microtiter format trans-well migration assay; assay type: functional, cell-based; details: THP-1; how it was run: as §1

Chain of C-C chemokine receptor type 2 (Homo sapiens) (P41597 whole entry, looked up): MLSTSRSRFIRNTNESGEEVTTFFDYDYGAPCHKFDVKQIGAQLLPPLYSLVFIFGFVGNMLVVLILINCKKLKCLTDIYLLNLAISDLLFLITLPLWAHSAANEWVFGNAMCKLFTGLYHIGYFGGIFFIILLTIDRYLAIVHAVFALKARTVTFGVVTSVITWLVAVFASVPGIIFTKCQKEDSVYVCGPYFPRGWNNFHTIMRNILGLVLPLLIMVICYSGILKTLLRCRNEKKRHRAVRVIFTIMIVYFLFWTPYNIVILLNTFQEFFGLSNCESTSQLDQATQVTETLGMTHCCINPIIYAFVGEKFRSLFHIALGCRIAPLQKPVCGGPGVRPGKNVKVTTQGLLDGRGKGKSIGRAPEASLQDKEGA

Question: For CCCC(C)(C)C(=O)N[C@H]1CCCCNC1=O, which ED50 [1] is on record?
Answer: 0.5 nM

Question: With CC(CCl)(CCl)C(=O)N[C@H]1CCCCNC1=O as the compound, how does the ED50 [1] read?
Answer: 9 nM

Question: For CCCCCC12CCC(C(=O)N[C@H]3CCCCNC3=O)(CC1)CC2, which ED50 [1] is on record?
Answer: 7 nM

Question: What does the source list for CC1(C(=O)N[C@H]2CCCCNC2=O)CCCCC1?
Answer: inhibition (INH) (Mus musculus [2]): 90%; inhibition (INH) (Mus musculus [3]): 52%; inhibition (INH) (Mus musculus [4]): 73%; inhibition (INH) (Mus musculus [5]): -1%; inhibition (INH) (Mus musculus [6]): 74%; inhibition (INH) (Mus musculus [7]): 64%; inhibition (INH) (Mus musculus [8]): 90%; inhibition [9]: 99%; Cmax [10]: 3 ng/mL; inhibition (INH) (Mus musculus [11]): 70%; inhibition [12]: 98%; inhibition (INH) (Mus musculus [13]): 90%; inhibition (INH) (Mus musculus [14]): 11%; half-life [15]: 11 min; inhibition (INH) (Mus musculus [16]): 64%; Cp (Rattus norvegicus): < 2 ng/mL; AUC(0-t) [17]: 48.3 ng·h/mL; inhibition [18]: 38%; clearance [19]: 55 mL/min/kg; inhibition (INH) (Mus musculus [20]): 14%; bioavailability [21]: 5%; inhibition [22]: 100%; ED50 (Mus musculus [23]): 0.33 µg/kg; inhibition [24]: 100%; AUC(0-t) [25]: 7.17 ng·h/mL; inhibition (INH) (Mus musculus [26]): 71%; Vd [27]: 0.6 L/kg; ED50 (Mus musculus [28]): 0.33 µg/kg; ED50 [1]: 0.09 nM; inhibition (INH) (Mus musculus [29]): 88%

Question: With CCCCCCCCCCC(C)C(=O)N[C@H]1CCCCNC1=O (mixture of isomers; form 2) as the compound, how does the ED50 [1] read?
Answer: 3 nM

Question: Which ED50 [1] does the source give for CCCCCCCCC/C=C(\C)C(=O)N[C@H]1CCCCNC1=O here?
Answer: 10 nM

Question: With CC(C)CCC(C)(C)C(=O)N[C@H]1CCCCNC1=O as the compound, how does the ED50 [1] read?
Answer: 0.08 nM

Question: With CCCCCCCCCCC(C)(C)C(=O)N[C@@H]1CCCCNC1=O as the compound, how does the inhibition [9] read?
Answer: 101%

Question: What about the inhibition [12] of the same compound?
Answer: 36%

Question: What about the inhibition [18] of the same compound?
Answer: 20%

Question: And the inhibition [22]?
Answer: 98.5%

Question: What about the inhibition [30] of the same compound?
Answer: 5%

Question: What about the inhibition [24] of the same compound?
Answer: 69%

Question: What about the ED50 [1] of the same compound?
Answer: 4.5 nM

Question: For CCC(C)(C)C(=O)N[C@H]1CCCCNC1=O, which ED50 [1] is on record?
Answer: 0.07 nM

Question: For O=C(CC12CC3CC(CC(C3)C1)C2)N[C@H]1CCCCNC1=O, which ED50 [1] is on record?
Answer: 0.8 nM
